# Source: PubChem BioAssay
# Ecoli rRNA inh: reduced GFP signal of wild-type E. coli, primary screen, bacterial rRNA inhibitor project, GFP/RFP fluorescence, OD600, single point; E. coli WT GFP vs humanized-ribosome RFP mutants, 24 h; hits give low values; DMSO median 0, no signal -100; GFP signal change (wild-type ribosome), % (no concentration beside the values); actives 1.6% (n = 350,000); AID 720706, 2013;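 active means significant combined selectivity score with lowered wild-type GFP, culture density cut under 30%, mutant RFP and density less affected; inactive means any of these conditions unmet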
# E-selectin induc: E-selectin induction in HUVECs, primary screen, imaging, HUVEC, immunofluorescence imaging, single point | P16581 | normalized: neutral wells 0, TNF-alpha wells 100 | activation, % at 7.58 µM | actives 0.37% (n = 260,000);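 active means mean E-selectin-positive cell signal at least 10% of the positive control, reached in at least 60% of replicates, without over 20% cell loss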
# Target sequence (P16581 whole entry, looked up): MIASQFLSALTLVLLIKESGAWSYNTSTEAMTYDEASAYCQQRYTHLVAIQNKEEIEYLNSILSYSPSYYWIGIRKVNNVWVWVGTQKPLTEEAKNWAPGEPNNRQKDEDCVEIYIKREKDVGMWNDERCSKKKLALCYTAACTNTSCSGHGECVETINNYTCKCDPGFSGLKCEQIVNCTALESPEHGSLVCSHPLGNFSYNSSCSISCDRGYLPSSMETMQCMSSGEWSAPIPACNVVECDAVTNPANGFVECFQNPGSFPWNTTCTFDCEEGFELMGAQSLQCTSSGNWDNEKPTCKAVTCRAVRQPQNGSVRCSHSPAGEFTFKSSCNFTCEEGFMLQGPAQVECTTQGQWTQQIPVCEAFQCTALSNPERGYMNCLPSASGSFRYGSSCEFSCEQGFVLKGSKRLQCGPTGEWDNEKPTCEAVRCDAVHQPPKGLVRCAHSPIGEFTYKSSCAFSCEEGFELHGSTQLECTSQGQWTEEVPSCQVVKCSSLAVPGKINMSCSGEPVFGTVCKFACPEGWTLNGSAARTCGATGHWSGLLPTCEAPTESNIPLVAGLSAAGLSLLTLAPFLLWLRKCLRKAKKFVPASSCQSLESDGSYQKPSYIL
#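 Material: HUVEC primary endothelial cells; Amount: 3,000 cells per well; Dosing: single concentration; Medium: EGM-2 growth medium on 0.1% gelatin-coated wells; Read-out basis: percent E-selectin-positive cells; Signal: immunofluorescence imaging; Control set: TNF-alpha, DMSO.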
# LGR2 antag: inhibitors of bursicon-induced LGR2 CRE-luciferase signal, primary screen, cell-based, HEK293, CRE-luciferase reporter, bursicon stimulation. Drosophila bursicon receptor LGR2 (rickets). bursicon-stimulated, 4 h. inhibition, % at 9.99 µM. actives 0.35% (n = 380,000). AID 720647, 2013;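 active means drop in luminescence signal, shown as inhibition above about 50% in the replicate tests, limit read from the data, passing the limit was not always enough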;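 further: agonist challenge used bursicon conditioned medium at about half maximal strength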
# EWS-Fli block: EWS/Fli-driven NR0B1 reporter inhibitors, primary screen, A673 cells, NR0B1 luciferase, luminescence, MLPCN library; viability-normalised; inhibition, % at 12.6 µM; actives 0.67% (n = 350,000);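 active means mean inhibition of at least 50% after viability correction, with every replicate also passing that limit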;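 further: firefly luciferase signal divided by Alamar Blue viability fluorescence both relative to DMSO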
# Active calls of the source: *; ? = inconclusive; nt = no result shown. Only some compounds are listed: those with a hit (about 2.4% of all), similar ones and a draw of the others.
SMILES,Ecoli rRNA inh,E-selectin induc,LGR2 antag,EWS-Fli block
CCN(CC)CCN(C(=O)c1ccc(Br)s1)c1nc2cc3c(cc2s1)OCO3,3,?,9,-6
COc1cccc2sc3ccc(C#CC4(O)CCCCC4)cc3c(=O)c12,nt,0,-50,-167
CCNC(=S)N(CCc1c(C)[nH]c2ccc(C)cc12)Cc1cccnc1,-4,0,7,10
Cc1ccc(S(=O)(=O)N(C)C[C@@H]2Oc3ccc(NC(=O)CCC(F)(F)F)cc3CC(=O)N([C@@H](C)CO)C[C@H]2C)cc1,-4,0,-12,7
COc1c(O)cc2c(c1O)C1OC(CO)C(O)C(O)C1OC2=O (stereo unspecified),-22*,1,-5,-5
O=C(c1cnn(C(=O)c2ccco2)c1)c1cc(F)ccc1O,5,nt,15,8
O=C(N/N=C/c1cc2c(cc1Cl)OCO2)c1ccncc1,nt,nt,13,-23
CCOC(=O)c1cccc(NC(=O)c2ccc3c(c2)OCO3)c1,-6,nt,-61,71*
C[C@H](CO)N1C[C@H](C)[C@H](CN(C)C)Oc2ncc(-c3cccc(F)c3)cc2C1=O,2,1,-3,-6
CC(=O)N1CC(C)Sc2ccc(S(=O)(=O)NCCc3ccc(C)cc3)cc21 (stereo unspecified),-44,nt,-6,nt
COc1ccccc1-n1cnc2cc(NCc3ccccc3O)ccc21,-18*,1,-22,-41
COc1ccc(CNC(=O)CNC(c2ccccc2)c2ccccc2)cc1OC,-28*,nt,-1,0
C=CCNC(=S)N/N=C/c1ccc(C)cc1C,-17*,1,-12,17
C[C@H](CO)N1C[C@H](C)[C@H](CN(C)C(=O)Nc2cccc3ccccc23)Oc2ccc(NC(=O)CCCN(C)C)cc2C1=O,2,4,6,-11
O=C(Cn1cnc2ccccc21)c1ccc(Br)cc1,-28*,-1,-14,-30
CCCNC(=O)N1CC2(CN(C)C2)c2c(n(C)c3cc(OC)ccc23)[C@H]1CO,0,0,-2,39
O=C(CCN1C(=O)S/C(=C\C=C\c2ccccc2)C1=O)Nc1ccc(O)cc1,-25*,0,-85,nt
Cc1ccc(C(=O)O/N=C(\N)c2ccccn2)c(Cl)c1,-8,2,103*,86*
C[C@H](CO)N1C[C@H](C)[C@@H](CN(C)Cc2ccncc2)Oc2ccc(NC(=O)CCN3CCOCC3)cc2C1=O,0,2,-5,nt
CNC(=O)CSCc1c(Cl)cccc1Cl,nt,nt,14,nt
O=C(NCC(c1ccco1)N1CCc2ccccc21)C(=O)Nc1ccc(F)cc1F (stereo unspecified),-13,2,13,58*
C[C@@H]1CN([C@@H](C)CO)C(=O)c2cccc(NS(=O)(=O)c3cn(C)cn3)c2O[C@H]1CN(C)Cc1ccncc1,-5,53*,7,-2
C=CCn1c(-c2cc3cccc(OC)c3o2)n[nH]c1=S,-23*,3,-2,-5
Cc1oc(-c2ccc(Cl)cc2)cc1C(=O)N1CCC1(C)C(=O)O (stereo unspecified),-7,0,-2,-45
O=C(C[C@@H]1CC[C@@H]2[C@H](COC[C@H](O)CN2Cc2ccc(Cl)cc2)O1)NCCc1ccccc1,-5,0,7,1
SMILES,Ecoli rRNA inh,E-selectin induc,LGR2 antag,EWS-Fli block
COc1cc2[nH]c(=S)nc(NCc3ccccc3)c2cc1OC,-16*,0,-10,-2
C=CCOc1c(Br)cc(C2C3=C(CCCC3=O)N(C)C3=C2C(=O)CCC3)cc1OCC,-34*,-1,5,-5
Cc1ccc(C(=O)CC(=O)c2ccccc2C)c(O)c1,-49,1,-10,6
COc1ccc(Cl)cc1NC(=S)NCCc1ccc(S(N)(=O)=O)cc1,-9,nt,8,6
COC(=O)C[C@H]1CC[C@H]2[C@H](COc3ccc(NC(=O)Nc4ccc(Cl)cc4)cc3C(=O)N2C)O1,-3,0,5,27
Brc1ccc(Nc2nc(-c3cccnc3)cs2)cc1,-24*,13,-139,-89
COc1ccc(CN2[C@@H]3CN(C(=O)c4ccccc4)c4ccccc4[C@@H]3[C@@H]2CO)cc1,-4,0,2,0
Cc1ccc(Nc2nc(N)c([N+](=O)[O-])c(NCc3ccco3)n2)cc1,nt,0,-45,-30
Cc1ccc(Nc2nc(N)c3ccccc3n2)cc1Cl,-28,1,72*,24
CCc1ccc(/C=C/C(=O)C2C(=O)c3ccccc3C2=O)cc1,nt,nt,62*,nt
COc1cccc(S(=O)(=O)N2CCC3(CC2)CN[C@@H](CO)c2c3c3ccc(OC)cc3n2C)c1,-6,0,4,10
C[C@H]1CCCCO[C@@H](CN(C)S(=O)(=O)c2cn(C)cn2)[C@@H](C)CN([C@@H](C)CO)C(=O)c2cc(NC(=O)C3CCCCC3)ccc2O1,-1,0,7,-2
COc1ccc(CC(=O)Nc2nc(-c3cc(OC)ccc3OC)cs2)cc1,-22*,nt,-4,-13
CCc1c(O)nc(SCC(=O)Nc2nc3ccccc3s2)n(C2CCCCC2)c1=O,-17*,nt,-18,1
COCC(=O)N1CC2(C1)CN(C(=O)Nc1ccccc1F)[C@H](CO)c1c2c2ccc(OC)cc2n1C,-3,nt,nt,nt
COc1ccc(/C=N\NC(=O)c2ccc(-c3ccccc3)cc2)cc1COC(C)=O,-25*,nt,-11,-10
COc1ccc(S(=O)(=O)Nc2ccc3c(c2)C(=O)N([C@@H](C)CO)C[C@H](C)[C@H](CN(C)S(=O)(=O)c2ccc(OC)cc2)OCCCC[C@H](C)O3)cc1,0,0,16,12
CN1CCN(/C(=N\S(=O)(=O)c2ccc(F)cc2)c2ccccc2)CC1,nt,nt,-13,nt
O=C(C[C@H]1CC[C@H]2[C@@H](COC[C@H](O)CN2Cc2ccccc2)O1)N1CCOCC1,-1,0,-7,0
COc1ccc(CNC(=O)c2cc3c(c(-c4cccc(-c5cccc(C#N)c5)c4)n2)[C@H](CCO)N([S@@](=O)C(C)(C)C)C3)cc1,-52,54*,-24,13
COc1cc(C(=O)NC(=S)Nc2nc(-c3ccc(F)cc3)cs2)cc(OC)c1OC,-8,nt,5,-17
O=C(NCc1ccccc1Cl)[C@H]1CCCN1C(=O)[C@H]1CCCN1C(=O)c1cccc2ccccc12,-23*,0,-8,-15
Cc1cc(C(=O)Nc2ccc(Cl)cc2)c(C)n1-c1ccccc1,-40*,0,82*,58*
NNC(=O)c1cccc(S(=O)(=O)Nc2cc(Cl)ccc2Cl)c1,-20*,-2,2,10
COc1ccc(Cl)cc1C(Nc1cccnc1)c1ccc2cccnc2c1O (stereo unspecified),-23*,nt,34,37
COc1ccccc1NC(=O)N1CCCCN2[C@H](CO)[C@@H](c3ccc(C#CC4CCCC4)cc3)[C@@H]2C1,4,-1,-1,-1
Cn1c(=O)c([N+](=O)[O-])c(-n2ccnc2)c2ccccc21,2,4,16,49
